Assay results from different studies.
Target: Activin receptor type-1B (ACVR1B, Homo sapiens, UniProt P36896)
Sequence (P36896 24-505, as in one of the studies): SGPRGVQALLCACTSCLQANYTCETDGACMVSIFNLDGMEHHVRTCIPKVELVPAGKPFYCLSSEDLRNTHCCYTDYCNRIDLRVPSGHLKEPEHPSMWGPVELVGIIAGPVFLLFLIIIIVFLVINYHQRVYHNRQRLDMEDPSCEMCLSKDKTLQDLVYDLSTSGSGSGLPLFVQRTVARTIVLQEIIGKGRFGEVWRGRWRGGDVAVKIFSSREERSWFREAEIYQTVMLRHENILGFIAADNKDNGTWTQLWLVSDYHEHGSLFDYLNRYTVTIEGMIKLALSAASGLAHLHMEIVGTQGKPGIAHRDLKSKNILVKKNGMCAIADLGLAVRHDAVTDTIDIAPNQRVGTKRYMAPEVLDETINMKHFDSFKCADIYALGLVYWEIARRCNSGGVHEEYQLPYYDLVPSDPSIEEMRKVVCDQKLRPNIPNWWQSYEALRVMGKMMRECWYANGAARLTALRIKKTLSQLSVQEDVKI

COc1ccc2oc(-c3ccc4nc(N)oc4c3)c/c(=N\c3ccccc3NC(=O)CCN)c2c1
remaining binding (binding; 1 µM): 108%

Cc1ccc(NC(=O)c2ccnc(C(F)(F)F)c2)cc1-c1cc(OCCO)nc(N2CCOCC2)c1
remaining binding (binding, competition with immobilised ligand; 1 µM): 99%

C=CC(=O)N1CCC([C@@H]2CCNc3c(C(N)=O)c(-c4ccc(Oc5ccccc5)cc4)nn32)CC1
inhibition (enzyme activity, inhibitor; 1 µM): 5%

C1=C/COCc2cc(ccc2OCCN2CCCC2)Nc2nccc(n2)-c2cccc(c2)COC/1
remaining binding (binding; 0.1 µM): 91%

C#Cc1cnc(Nc2ccnc(CO)c2)nc1Nc1ccccc1S(C)(=O)=NC#N (stereo not drawn)
remaining signal (cell-free assay; 1 µM): 52%

C[C@H]1CC[C@H](n2c3cnccc3c3cnc(Nc4ccc5c(n4)CCN(C(=O)CO)C5)nc32)CC1
remaining binding (cell-free assay, competition with immobilised ligand; 1 µM): 96%

N#Cc1ccc(NC(=O)Nc2ccccc2)cc1
remaining binding (cell-free assay, competition with immobilised ligand; 25 µM): 100%

CCCCC(=O)Nc1ccc(-c2ccc3ncn(CCC)c(=O)c3c2)cn1
remaining binding (binding, competition with immobilised ligand; 0.5 µM): 87%

CC#CC(=O)N1CCC[C@H]1c1nc(-c2ccc(C(=O)Nc3ccccn3)cc2)c2c(N)nccn12
inhibition (enzyme activity, inhibitor; 1 µM): 1%
